STEP inh = STEP (human) phosphatase inhibition; P54829; 360,000 tested, 0.25% active; inhibition, % at 20 µM; recombinant STEP, OMFP fluorogenic substrate, fluorescence;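 active = inhibition at 20 µM, scaled per plate between control wells, above about 37%, limit read from the data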;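 also: 0% = DMSO with enzyme and substrate and 100% = substrate only without enzyme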
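Assay system: isolated STEP enzyme / Timing: 20 min at room temperature, dark / Doses: 20 µM, 1% DMSO / Technique: fluorescence intensity, excitation 480 nm, emission 540 nm / Reagent: fluorogenic phosphatase substrate OMFP at 25 µM final / Measure: percent inhibition scaled to no-enzyme and uninhibited-enzyme controls, plate-pattern corrected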
SUMO1 PPI mod = modulators of human SUMO1-mediated protein-protein interactions; SUMO1 binding to a labelled peptide, TR-FRET, 1 h; 360,000 tested, 0.33% active; AID 602429; P63165; inhibition, % at 20 µM; in the data active = inhibition above about 37%
LMPTP inh = blocks human LMPTP phosphatase. P24666. recombinant LMPTP-A, OMFP fluorogenic substrate, fluorescence intensity. inhibition, % at 20 µM. 360,000 tested, 0.22% active. AID 651560;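 active = compounds that cut the enzyme signal by at least half of the control window in the single-dose screen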;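 also: plate controls were DMSO wells with enzyme plus substrate for no effect and substrate without enzyme for full effect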
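Buffer or medium: Bis-Tris pH 6.0, DTT, detergent; Assay system: LMPTP-A enzyme; Quantity: 0.625 nM enzyme; Detection: endpoint fluorescence intensity; Times: 50 min dark incubation at room temperature; Controls: substrate-only low control, DMSO enzyme-plus-substrate high control; Doses: single 20 µM dose; Read-out: percent inhibition versus substrate-only and uninhibited controls; Reagent: 400 µM OMFP.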
DNMT1 inh = DNMT1 (human) enzyme inhibition; 360,000 tested, 0.83% active; AID 588458; P26358; DNMT1 molecular beacon, Hinp1I cleavage, fluorescence; inhibition (reported as % activation of signal), % at 10 µM; in the data active = inhibition above about 50%
Target sequence (P26358 504-1616 limits assumed): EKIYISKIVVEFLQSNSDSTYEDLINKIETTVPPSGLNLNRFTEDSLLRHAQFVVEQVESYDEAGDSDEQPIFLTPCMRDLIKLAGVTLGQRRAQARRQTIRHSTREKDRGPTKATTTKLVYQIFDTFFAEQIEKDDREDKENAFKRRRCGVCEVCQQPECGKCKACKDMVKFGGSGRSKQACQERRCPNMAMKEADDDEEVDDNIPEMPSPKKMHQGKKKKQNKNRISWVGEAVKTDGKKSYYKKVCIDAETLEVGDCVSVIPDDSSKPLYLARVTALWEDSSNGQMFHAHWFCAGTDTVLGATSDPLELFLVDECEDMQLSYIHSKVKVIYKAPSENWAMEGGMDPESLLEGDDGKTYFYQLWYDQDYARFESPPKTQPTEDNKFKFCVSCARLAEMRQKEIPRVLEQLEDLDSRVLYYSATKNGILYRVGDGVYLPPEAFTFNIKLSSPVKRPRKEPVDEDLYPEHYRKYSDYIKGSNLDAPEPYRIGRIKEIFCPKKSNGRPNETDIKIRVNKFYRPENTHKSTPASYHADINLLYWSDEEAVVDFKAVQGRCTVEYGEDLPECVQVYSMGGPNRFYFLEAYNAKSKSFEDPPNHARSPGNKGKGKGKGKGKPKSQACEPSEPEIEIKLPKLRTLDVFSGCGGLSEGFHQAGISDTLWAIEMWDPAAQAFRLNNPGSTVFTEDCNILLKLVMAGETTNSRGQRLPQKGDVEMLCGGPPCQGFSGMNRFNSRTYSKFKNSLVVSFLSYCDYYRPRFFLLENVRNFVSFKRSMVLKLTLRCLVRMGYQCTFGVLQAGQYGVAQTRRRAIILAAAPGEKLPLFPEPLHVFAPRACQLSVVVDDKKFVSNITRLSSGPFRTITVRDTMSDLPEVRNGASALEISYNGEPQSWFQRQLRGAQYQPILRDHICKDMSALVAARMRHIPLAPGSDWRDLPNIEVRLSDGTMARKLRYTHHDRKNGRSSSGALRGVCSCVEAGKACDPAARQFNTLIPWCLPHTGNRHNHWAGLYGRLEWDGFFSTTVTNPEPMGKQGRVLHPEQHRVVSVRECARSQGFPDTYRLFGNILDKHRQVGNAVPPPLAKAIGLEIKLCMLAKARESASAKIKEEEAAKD
Scp-1 inhibitor = Scp-1 (human) phosphatase inhibition. Recombinant Scp1, phosphopeptide, malachite green phosphate absorbance. inhibition, % at 20 µM. 340,000 tested, 0.88% active;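 active = inhibition above about 50% at 20 µM, limit read from the data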;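 also: plate controls were DMSO wells with enzyme for no effect and wells lacking enzyme for full effect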
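assay system = SCP-1 phosphatase catalytic domain, residues 76-261 | buffer or medium = 50 mM Tris acetate pH 5.5, 0.005% Tween-20, 10 mM MgCl2 | incubation = enzyme reaction 45 min at room temperature, colour 5 min, stabilisation 30 min | signal = Phosphate-binding colour reagent, absorbance read at 630 nm | measure = % inhibition at 20 µM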
Active calls of the source: *. Compounds with a hit are over-represented: about 1.8% of the library has one in this group of screens.

CC[C@@H]1CCC[C@@H](O)[C@@H](C)C(=O)O[C@H](C)[C@@H](C)C/C=C(C)/C(OC)=C\C(=O)N(C)C([C@@H](C)CC)C(=O)N(C)[C@@H](C(C)C)C(=O)N(C)[C@@H](COC)C(=O)N2CCC[C@H]2C(=O)N(C)[C@@H](C(C)C)C(=O)N2CCC[C@H]2C(=O)O1 (some centres not stated) was read as STEP inh 2, SUMO1 PPI mod -1, LMPTP inh -1 and DNMT1 inh -27.
For N#Cc1c(SCC(=O)Nc2nc3ccccc3s2)sc2c(O)cc(=O)[nH]c12 the results were STEP inh 12, SUMO1 PPI mod 30, LMPTP inh 64*, DNMT1 inh 91* and Scp-1 inhibitor 61*.
`c1ccc2c(NCCc3c[nH]c4ccccc34)c3ccccc3nc2c1` gave STEP inh 3, SUMO1 PPI mod -44, LMPTP inh 57*, DNMT1 inh 72* and Scp-1 inhibitor -8.
O=C(O)c1ccccc1-c1ccc(/C=C2\SC(=O)N(c3ccccc3)C2=O)o1 was read as STEP inh 10, SUMO1 PPI mod -12, LMPTP inh 1, DNMT1 inh 14 and Scp-1 inhibitor 26.
`Cc1nnc(C)c2c(C)n(-c3ccc4ncccc4c3)c(C)c12` gave STEP inh 3, SUMO1 PPI mod -1, LMPTP inh 54*, DNMT1 inh -7 and Scp-1 inhibitor 1.
Cc1ccc(C2(C)NC(=O)N(CC(=O)N3CCN(S(=O)(=O)c4ccc(Cl)s4)CC3)C2=O)cc1 (configuration not stated) was read as STEP inh 3, SUMO1 PPI mod 1, LMPTP inh 0, DNMT1 inh -1 and Scp-1 inhibitor -1.
CCCCCCCC/C=C\CCCCCCCC(=O)O was read as STEP inh 0, SUMO1 PPI mod 24, LMPTP inh 2, DNMT1 inh 59* and Scp-1 inhibitor -6.
For C=CC#CC[N+]1(CC#Cc2ccccc2)CCOCC1 the results were STEP inh 5, SUMO1 PPI mod 37*, LMPTP inh 52*, DNMT1 inh -30 and Scp-1 inhibitor 9.
Screening COc1ccc(Cc2c(-c3ccccc3)nc3c(C)cc(Br)cn23)c(C)c1 returned STEP inh -2, SUMO1 PPI mod -4, LMPTP inh 2 and DNMT1 inh -2.
`O=C(COc1ccc2c3c(c(=O)oc2c1)CCC3)Nc1ccccn1` gave STEP inh 3, SUMO1 PPI mod 51*, LMPTP inh 0, DNMT1 inh -14 and Scp-1 inhibitor -11.
`OC[C@@H]1CN(Cc2ccncc2)C[C@H](n2cnc3c(N4CCCC4)ncnc32)O1` gave STEP inh 1, SUMO1 PPI mod 1, LMPTP inh -1 and DNMT1 inh -1.
For O=C1Nc2ccccc2/C1=N\N=C\C1=C(N2CCOCC2)C(=C\c2ccccc2)/CC1 the results were STEP inh 11, SUMO1 PPI mod -25, LMPTP inh 13 and DNMT1 inh -5.
COc1cc(/C=C(\C#N)C(=O)NC(C)C)ccc1OCc1ccc(C(=O)O)cc1 was read as STEP inh -1, SUMO1 PPI mod -5, LMPTP inh -3, DNMT1 inh 2 and Scp-1 inhibitor 6.
Screening CN(C)c1nc(N)nc2c1ncn2C1OC(CO)CC1O (configuration not stated) returned STEP inh 0, SUMO1 PPI mod 6, LMPTP inh -1 and DNMT1 inh -3.
`O=C1C2CC=C(Cl)CC2C(=O)N1CCN1CCOCC1` (configuration not stated) gave STEP inh 3, SUMO1 PPI mod 8, LMPTP inh -5, DNMT1 inh 4 and Scp-1 inhibitor -2.
Screening CC(NC(=O)C(NS(=O)(=O)c1cccc2nsnc12)C(C)C)c1ccccc1 (configuration not stated) returned STEP inh -2, SUMO1 PPI mod -31, LMPTP inh -2, DNMT1 inh 2 and Scp-1 inhibitor -13.
For NC1=NC(=O)/C(=C/c2ccc(-c3ccc(S(N)(=O)=O)cc3)o2)S1 the results were STEP inh -2, SUMO1 PPI mod 88*, LMPTP inh 4, DNMT1 inh 9 and Scp-1 inhibitor 6.
`CC(=O)Nc1ccc(NC(=O)c2cc(-c3ccc(C)cc3O)n[nH]2)cc1` gave STEP inh 3, SUMO1 PPI mod 74*, LMPTP inh 0, DNMT1 inh -6 and Scp-1 inhibitor 2.
`NC(=O)c1ccc2c(=O)n3c(-c4cc(Cl)c(N)c(Cl)c4)csc3nc2c1` gave STEP inh 10, SUMO1 PPI mod 56*, LMPTP inh 8, DNMT1 inh -7 and Scp-1 inhibitor 8.
`CCSc1nc(O)cc(=O)[nH]1` gave STEP inh 1, SUMO1 PPI mod 3, LMPTP inh -1, DNMT1 inh 2 and Scp-1 inhibitor -8.

Screens: PubChem, Sanford-Burnham Center for Chemical Genomics
